Measured values: ChEMBL document CHEMBL1687738, “Effect of Candida glabrata FKS1 and FKS2 mutations on echinocandin sensitivity and kinetics of 1,3-beta-D-glucan synthase: implication for the existing susceptibility breakpoint” (Antimicrob Agents Chemother, 2009)
pIC50: −log10 of the molar value. In brackets after ≈: the same amount, converted by molar mass. Starred links: 1 amine or outer side, 2 acyl side, 3 side chain; linkers in the order of their positions; H or OH if unused. Positions of bridges follow the written chain, without caps; N, C: chain ends. Non-standard residues stand in square brackets, D forms with d. Residues, ends and D or L forms follow the SMILES beside them. *: point of attachment. hTyr(3S-OH,4S-OH,3'-OSO3H) = N[C@H](C(=O)O)[C@H](O)[C@@H](O)c1ccc(O)c(OS(=O)(=O)O)c1; Orn(4R-OH,5R-OH) = O=C([C@H](C[C@@H](O)[C@@H](O)N[*:3])N[*:1])[*:2]; Pro(3S-OH,4S-Me) = C[C@H]1CN[C@H](C(=O)O)[C@H]1O; X1 = CCCCCOc1ccc(-c2cc(-c3ccc(C(=O)*)cc3)no2)cc1; Gln(3R-OH) = NC(=O)C[C@@H](O)[C@H](N)C(=O)O; Hyp = O=C(O)[C@@H]1C[C@@H](O)CN1

Legend:
1,3-beta-glucan synthase [1] = biological target: 1,3-beta-glucan synthase (Candida glabrata, UniProt F5BCZ9, F659V); test: Inhibition of Candida glabrata isolate 234 1,3-beta-D-glucan synthase wild type Fks1p/Fks2p F659V mutant; set-up: species or system Nakaseomyces glabratus
Method in brief: (§1)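 Cells grown in YPD broth at 35°C with vigorous shaking to early stationary phase. Membrane protein extracted and glucan synthase partially purified by product entrapment. Filtration polymerization assay measured [3H]glucose incorporation into product, started by adding enzyme. Echinocandin serial dilutions spanned 0.01–10,000 ng/ml, with 1% DMSO controls for anidulafungin. IC50 from variable-slope sigmoidal fit.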

Nakaseomyces glabratus [2] = test: Antifungal activity against Candida glabrata isolate 3169 expressing Fks1p D632E mutant and wild type Fks2p by CLSI method; format: functional
Method in brief: (§2)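 Broth microdilution MIC per CLSI M27-A3 in RPMI 1640 medium without serum. Caspofungin and micafungin stocks in sterile water; anidulafungin stock in 100% DMSO; stocks kept at −86°C.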

1,3-beta-glucan synthase [3] = biological target: 1,3-beta-glucan synthase (Candida glabrata, UniProt F5BCZ9, F659S); test: Inhibition of Candida glabrata isolate 41026 1,3-beta-D-glucan synthase wild type Fks1p/Fks2p F659S mutant; set-up: species or system Nakaseomyces glabratus; method in brief: as §1
Nakaseomyces glabratus [4] = test: Antifungal activity against Candida glabrata isolate 41400 expressing wild type Fks1p and Fks2p D666G mutant by CLSI method in presence of 50% human serum; format: functional
Method in brief: (§3)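 Broth microdilution MIC per CLSI M27-A3 in RPMI 1640 supplemented with 50% serum. Caspofungin and micafungin stocks in sterile water; anidulafungin stock in 100% DMSO; stocks kept at −86°C.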

Nakaseomyces glabratus [5] = test: Antifungal activity against Candida glabrata isolate 3169 expressing Fks1p D632E mutant and wild type Fks2p by CLSI method in presence of 50% human serum; format: functional; method in brief: as §3
[6] = biological target: 1,3-beta-glucan synthase component FKS1 (Candida glabrata, UniProt E2GKZ4, D632G); test: Inhibition of Candida glabrata isolate 21900 1,3-beta-D-glucan synthase Fks1p D632G mutant/wild type Fks2p; set-up: species or system Nakaseomyces glabratus; method in brief: as §1
Chain of 1,3-beta-glucan synthase component FKS1 (Candida glabrata, UniProt E2GKZ4, D632G) (E2GKZ4 entry or part of it D632G): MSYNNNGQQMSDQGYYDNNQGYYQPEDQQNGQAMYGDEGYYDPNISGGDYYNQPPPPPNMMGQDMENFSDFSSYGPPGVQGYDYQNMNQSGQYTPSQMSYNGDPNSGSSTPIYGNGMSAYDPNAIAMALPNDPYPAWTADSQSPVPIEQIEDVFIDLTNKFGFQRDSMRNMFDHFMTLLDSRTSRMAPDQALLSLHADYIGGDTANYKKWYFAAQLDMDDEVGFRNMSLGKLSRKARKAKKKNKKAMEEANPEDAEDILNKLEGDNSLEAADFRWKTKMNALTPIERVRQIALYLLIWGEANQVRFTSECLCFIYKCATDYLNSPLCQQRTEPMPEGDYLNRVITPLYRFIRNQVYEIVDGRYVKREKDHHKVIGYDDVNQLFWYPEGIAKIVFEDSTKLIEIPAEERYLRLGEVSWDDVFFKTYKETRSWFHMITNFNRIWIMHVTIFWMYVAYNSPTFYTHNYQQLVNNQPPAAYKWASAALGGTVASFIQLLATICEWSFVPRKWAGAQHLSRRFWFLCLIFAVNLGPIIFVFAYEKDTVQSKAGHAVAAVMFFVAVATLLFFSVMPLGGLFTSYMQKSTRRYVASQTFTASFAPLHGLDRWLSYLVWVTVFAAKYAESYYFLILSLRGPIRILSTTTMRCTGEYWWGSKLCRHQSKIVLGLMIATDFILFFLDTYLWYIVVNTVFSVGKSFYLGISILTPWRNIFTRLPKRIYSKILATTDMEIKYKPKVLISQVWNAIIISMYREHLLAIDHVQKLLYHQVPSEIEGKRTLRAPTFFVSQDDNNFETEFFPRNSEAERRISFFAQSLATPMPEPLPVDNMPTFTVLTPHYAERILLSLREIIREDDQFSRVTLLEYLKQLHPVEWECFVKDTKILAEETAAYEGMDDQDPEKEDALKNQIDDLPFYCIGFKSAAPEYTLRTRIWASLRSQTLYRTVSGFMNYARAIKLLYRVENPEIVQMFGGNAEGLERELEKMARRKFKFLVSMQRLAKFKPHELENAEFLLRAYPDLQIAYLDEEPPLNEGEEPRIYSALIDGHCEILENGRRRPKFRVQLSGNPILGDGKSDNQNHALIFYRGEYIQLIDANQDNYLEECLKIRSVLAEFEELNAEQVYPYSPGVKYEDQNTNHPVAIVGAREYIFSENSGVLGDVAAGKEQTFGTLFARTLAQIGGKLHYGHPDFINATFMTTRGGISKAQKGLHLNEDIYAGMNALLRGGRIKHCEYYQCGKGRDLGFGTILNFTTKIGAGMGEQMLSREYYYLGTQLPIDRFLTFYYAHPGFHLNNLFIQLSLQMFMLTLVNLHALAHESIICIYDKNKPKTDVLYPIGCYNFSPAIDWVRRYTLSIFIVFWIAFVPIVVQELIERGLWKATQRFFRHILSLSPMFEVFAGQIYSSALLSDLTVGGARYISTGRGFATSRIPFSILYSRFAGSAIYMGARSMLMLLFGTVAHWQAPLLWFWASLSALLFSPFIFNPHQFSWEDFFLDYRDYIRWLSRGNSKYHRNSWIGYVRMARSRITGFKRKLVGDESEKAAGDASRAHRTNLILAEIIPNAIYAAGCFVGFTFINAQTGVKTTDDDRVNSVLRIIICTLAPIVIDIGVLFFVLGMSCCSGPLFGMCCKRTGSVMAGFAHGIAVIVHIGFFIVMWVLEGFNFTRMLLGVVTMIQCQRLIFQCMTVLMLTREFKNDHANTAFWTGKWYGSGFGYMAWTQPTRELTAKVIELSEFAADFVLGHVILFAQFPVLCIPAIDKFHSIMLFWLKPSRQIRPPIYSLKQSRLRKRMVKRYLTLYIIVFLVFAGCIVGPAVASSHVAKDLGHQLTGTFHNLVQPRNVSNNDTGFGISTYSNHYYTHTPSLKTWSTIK

Nakaseomyces glabratus [7] = test: Antifungal activity against Candida glabrata isolate 31498 expressing wild type Fks1p and Fks2p F659 deletion mutant by CLSI method; format: functional; method in brief: as §2
Nakaseomyces glabratus [8] = test: Antifungal activity against Candida glabrata isolate 51916 expressing wild type Fks1p and Fks2p P667T mutant by CLSI method; format: functional; method in brief: as §2
[9] = biological target: 1,3-beta-glucan synthase component FKS1 (Candida glabrata, UniProt E2GKZ4, F625S); test: Inhibition of Candida glabrata isolate 42997 1,3-beta-D-glucan synthase Fks1p F625S mutant/wild type Fks2p; set-up: species or system Nakaseomyces glabratus; method in brief: as §1
1,3-beta-glucan synthase [10] = biological target: 1,3-beta-glucan synthase (Candida glabrata, UniProt F5BCZ9, D666E); test: Inhibition of Candida glabrata isolate 42031 1,3-beta-D-glucan synthase wild type Fks1p/Fks2p D666E mutant; set-up: species or system Nakaseomyces glabratus; method in brief: as §1
Nakaseomyces glabratus [11] = test: Antifungal activity against Candida glabrata isolate 42971 expressing Fks1p D632Y mutant and Fks2p R1377STOP mutant by CLSI method in presence of 50% human serum; format: functional; method in brief: as §3
Nakaseomyces glabratus [12] = test: Antifungal activity against Candida glabrata isolate 51916 expressing wild type Fks1p and Fks2p P667T mutant by CLSI method in presence of 50% human serum; format: functional; method in brief: as §3
Nakaseomyces glabratus [13] = test: Antifungal activity against Candida glabrata ATCC 90030 expressing wild type Fks1p and Fks2p by CLSI method; format: functional
Method in brief: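 Broth microdilution MIC per CLSI M27-A3 in RPMI 1640 medium, also run in RPMI 1640 with 50% serum. Wild-type control strain. Caspofungin and micafungin dissolved in sterile distilled water and anidulafungin in 100% DMSO; stock solutions stored at −86°C. Geometric means used to compare MICs.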

1,3-beta-glucan synthase [14] = biological target: 1,3-beta-glucan synthase (Candida glabrata, UniProt F5BCZ9, P667T); test: Inhibition of Candida glabrata isolate 51916 1,3-beta-D-glucan synthase wild type Fks1p/Fks2p P667T mutant; set-up: species or system Nakaseomyces glabratus; method in brief: as §1
Chain of 1,3-beta-glucan synthase (Candida glabrata, UniProt F5BCZ9, P667T) (F5BCZ9 entry or part of it P667T): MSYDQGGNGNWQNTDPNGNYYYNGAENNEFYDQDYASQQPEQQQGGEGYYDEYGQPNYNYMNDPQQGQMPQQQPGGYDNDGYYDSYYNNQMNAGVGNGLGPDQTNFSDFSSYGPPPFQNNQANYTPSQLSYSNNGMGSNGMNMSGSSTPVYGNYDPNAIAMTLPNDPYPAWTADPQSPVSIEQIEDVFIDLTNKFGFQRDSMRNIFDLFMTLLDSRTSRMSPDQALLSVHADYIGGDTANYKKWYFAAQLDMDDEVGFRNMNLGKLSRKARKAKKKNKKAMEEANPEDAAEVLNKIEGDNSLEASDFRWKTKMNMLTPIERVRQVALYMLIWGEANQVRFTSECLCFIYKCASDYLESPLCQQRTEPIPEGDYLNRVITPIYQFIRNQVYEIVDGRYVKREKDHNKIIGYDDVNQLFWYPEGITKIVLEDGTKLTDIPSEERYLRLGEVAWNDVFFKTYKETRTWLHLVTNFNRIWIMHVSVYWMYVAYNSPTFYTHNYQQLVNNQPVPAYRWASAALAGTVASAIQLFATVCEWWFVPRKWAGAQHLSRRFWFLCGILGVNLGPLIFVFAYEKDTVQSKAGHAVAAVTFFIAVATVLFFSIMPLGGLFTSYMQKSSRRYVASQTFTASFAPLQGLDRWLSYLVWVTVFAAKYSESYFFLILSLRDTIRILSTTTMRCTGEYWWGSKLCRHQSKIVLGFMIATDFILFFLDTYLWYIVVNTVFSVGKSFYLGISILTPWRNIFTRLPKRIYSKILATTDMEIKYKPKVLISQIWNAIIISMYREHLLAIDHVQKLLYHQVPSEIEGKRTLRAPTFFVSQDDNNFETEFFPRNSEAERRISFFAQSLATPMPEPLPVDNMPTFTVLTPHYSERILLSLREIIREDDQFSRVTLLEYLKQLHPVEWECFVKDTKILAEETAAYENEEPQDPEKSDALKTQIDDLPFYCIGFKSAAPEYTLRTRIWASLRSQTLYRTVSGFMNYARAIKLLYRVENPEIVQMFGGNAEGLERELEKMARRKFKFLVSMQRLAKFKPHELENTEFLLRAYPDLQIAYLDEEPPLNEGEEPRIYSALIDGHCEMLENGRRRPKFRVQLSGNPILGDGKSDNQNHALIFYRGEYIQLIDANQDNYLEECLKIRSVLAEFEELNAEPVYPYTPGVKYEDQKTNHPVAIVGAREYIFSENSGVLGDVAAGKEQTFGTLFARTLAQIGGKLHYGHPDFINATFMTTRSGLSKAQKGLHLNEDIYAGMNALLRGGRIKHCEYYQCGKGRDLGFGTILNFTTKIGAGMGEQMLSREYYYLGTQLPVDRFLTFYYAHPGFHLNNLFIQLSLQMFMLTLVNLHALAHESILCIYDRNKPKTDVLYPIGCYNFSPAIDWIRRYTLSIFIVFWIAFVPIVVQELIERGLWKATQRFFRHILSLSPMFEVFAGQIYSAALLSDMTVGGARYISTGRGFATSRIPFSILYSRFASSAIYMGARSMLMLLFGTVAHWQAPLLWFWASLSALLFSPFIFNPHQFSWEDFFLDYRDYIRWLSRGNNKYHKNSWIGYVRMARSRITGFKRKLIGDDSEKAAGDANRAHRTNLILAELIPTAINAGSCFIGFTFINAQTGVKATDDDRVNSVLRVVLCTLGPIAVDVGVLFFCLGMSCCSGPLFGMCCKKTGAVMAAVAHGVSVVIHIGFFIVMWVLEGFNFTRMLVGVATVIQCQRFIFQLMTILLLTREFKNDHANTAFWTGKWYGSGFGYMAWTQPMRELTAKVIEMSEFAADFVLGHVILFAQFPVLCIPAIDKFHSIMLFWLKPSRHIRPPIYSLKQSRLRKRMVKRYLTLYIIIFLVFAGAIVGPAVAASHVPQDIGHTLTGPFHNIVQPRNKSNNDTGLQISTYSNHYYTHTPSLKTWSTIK

Nakaseomyces glabratus [15] = test: Antifungal activity against Candida glabrata ATCC 90030 expressing wild type Fks1p and Fks2p by CLSI method in presence of 50% human serum; format: functional; method in brief: as §3
[16] = Inhibition of Candida glabrata isolate 31498 1,3-beta-D-glucan synthase wild type Fks1p/Fks2p F659 deletion mutant; set-up: species or system Nakaseomyces glabratus; method in brief: as §1
[17] = Inhibition of Candida glabrata isolate 218 wild type 1,3-beta-D-glucan synthase; set-up: species or system Nakaseomyces glabratus; method in brief: as §1
[18] = Inhibition of Candida glabrata ATCC 90030 wild type 1,3-beta-D-glucan synthase; set-up: species or system Nakaseomyces glabratus; method in brief: as §1
Nakaseomyces glabratus [19] = test: Antifungal activity against Candida glabrata isolate 41400 expressing wild type Fks1p and Fks2p D666G mutant by CLSI method; format: functional; method in brief: as §2
Nakaseomyces glabratus [20] = test: Antifungal activity against Candida glabrata isolate 5416 expressing wild type Fks1p and Fks2p W1375L mutant by CLSI method; format: functional; method in brief: as §2
[21] = Inhibition of Candida glabrata isolate 42971 1,3-beta-D-glucan synthase Fks1p D632Y mutant/Fks2p R1377STOP mutant; set-up: species or system Nakaseomyces glabratus; method in brief: as §1
[22] = biological target: 1,3-beta-glucan synthase component FKS1 (Candida glabrata, UniProt E2GKZ4, D632E); test: Inhibition of Candida glabrata isolate 3169 1,3-beta-D-glucan synthase Fks1p D632E mutant/wild type Fks2p; set-up: species or system Nakaseomyces glabratus; method in brief: as §1
Nakaseomyces glabratus [23] = test: Antifungal activity against Candida glabrata isolate 234 expressing wild type Fks1p and Fks2p F659V mutant by CLSI method; format: functional; method in brief: as §2
Nakaseomyces glabratus [24] = test: Antifungal activity against Candida glabrata isolate 3830 expressing wild type Fks1p and Fks2p S663P mutant by CLSI method; format: functional; method in brief: as §2
Nakaseomyces glabratus [25] = test: Antifungal activity against Candida glabrata isolate 42997 expressing Fks1p F625S mutant and wild type Fks2p by CLSI method in presence of 50% human serum; format: functional; method in brief: as §3
Nakaseomyces glabratus [26] = test: Antifungal activity against Candida glabrata isolate 218 expressing wild type Fks1p and Fks2p by CLSI method; format: functional; method in brief: as §2
Nakaseomyces glabratus [27] = test: Antifungal activity against Candida glabrata isolate 5847 expressing Fks1p S629P mutant and wild type Fks2p by CLSI method in presence of 50% human serum; format: functional; method in brief: as §3
Nakaseomyces glabratus [28] = test: Antifungal activity against Candida glabrata isolate 41026 expressing wild type Fks1p and Fks2p F659S mutant by CLSI method; format: functional; method in brief: as §2
Nakaseomyces glabratus [29] = test: Antifungal activity against Candida glabrata isolate 31498 expressing wild type Fks1p and Fks2p F659 deletion mutant by CLSI method in presence of 50% human serum; format: functional; method in brief: as §3
Nakaseomyces glabratus [30] = test: Ratio of IC50 for Candida glabrata wild type 1,3-beta-glucan synthase to IC50 for Candida glabrata 1,3-beta-glucan synthase mutant
Nakaseomyces glabratus [31] = test: Antifungal activity against Candida glabrata isolate 3168 expressing wild type Fks1p and Fks2p by CLSI method in presence of 50% human serum; format: functional; method in brief: as §3
Nakaseomyces glabratus [32] = test: Antifungal activity against Candida glabrata isolate 218 expressing wild type Fks1p and Fks2p by CLSI method in presence of 50% human serum; format: functional; method in brief: as §3
Nakaseomyces glabratus [33] = test: Antifungal activity against Candida glabrata isolate 41026 expressing wild type Fks1p and Fks2p F659S mutant by CLSI method in presence of 50% human serum; format: functional; method in brief: as §3
Nakaseomyces glabratus [34] = test: Antifungal activity against Candida glabrata isolate 21900 expressing Fks1p D632G mutant and wild type Fks2p by CLSI method in presence of 50% human serum; format: functional; method in brief: as §3

Compound	pIC50 (1,3-beta-glucan synthase [1])	MIC (Nakaseomyces glabratus [2]) [µg/mL]	pIC50 (1,3-beta-glucan synthase [3])	MIC (Nakaseomyces glabratus [4]) [µg/mL]	MIC (Nakaseomyces glabratus [5]) [µg/mL]	pIC50 [6]	MIC (Nakaseomyces glabratus [7]) [µg/mL]	MIC (Nakaseomyces glabratus [8]) [µg/mL]	pIC50 [9]	pIC50 (1,3-beta-glucan synthase [10])	MIC (Nakaseomyces glabratus [11]) [µg/mL]	MIC (Nakaseomyces glabratus [12]) [µg/mL]	MIC (Nakaseomyces glabratus [13]) [µg/mL]	pIC50 (1,3-beta-glucan synthase [14])	MIC (Nakaseomyces glabratus [15]) [µg/mL]	IC50 [16] [µg/mL]	IC50 [17] [µg/mL]	IC50 [18] [µg/mL]	MIC (Nakaseomyces glabratus [19]) [µg/mL]	MIC (Nakaseomyces glabratus [20]) [µg/mL]	also measured
CCCCCOc1ccc(-c2cc(-c3ccc(C(=O)N[C@H]4C[C@@H](O)[C@@H](O)NC(=O)[C@@H]5[C@@H](O)[C@@H](C)CN5C(=O)[C@H]([C@H](O)CC(N)=O)NC(=O)[C@H]([C@H](O)[C@@H](O)c5ccc(O)c(OS(=O)(=O)O)c5)NC(=O)[C@@H]5C[C@@H](O)CN5C(=O)[C@H]([C@@H](C)O)NC4=O)cc3)no2)cc1 [MICAFUNGIN] (X1-[Orn(4R-OH,5R-OH)]T[Hyp][hTyr(3S-OH,4S-OH,3'-OSO3H)][Gln(3R-OH)][Pro(3S-OH,4S-Me)]; lactam 1-C)	7.05	2.52 (≈ 1.98 µM)	6.08	4	8	6.57	4 (≈ 3.15 µM)	0.4 (≈ 0.315 µM)	7.00	7.16	8	4	0.03 (≈ 0.0236 µM)	7.06	0.25	0.1235 (≈ 0.0972 µM)	0.00056 (≈ 0.000441 µM)	0.00071 (≈ 0.000559 µM)	0.12 (≈ 0.0945 µM)	0.25 (≈ 0.197 µM)	IC50 [21]: 0.4134 µg/mL (≈ 0.325 µM); pIC50 [22]: 6.46; MIC (Nakaseomyces glabratus [23]): 1 µg/mL (≈ 0.787 µM); MIC (Nakaseomyces glabratus [24]): 1 µg/mL (≈ 0.787 µM); MIC (Nakaseomyces glabratus [25]): 4 µg/mL; MIC (Nakaseomyces glabratus [26]): 0.12 µg/mL (≈ 0.0945 µM); MIC (Nakaseomyces glabratus [27]): 8 µg/mL; MIC (Nakaseomyces glabratus [28]): 4 µg/mL (≈ 3.15 µM); MIC (Nakaseomyces glabratus [29]): 8 µg/mL; Ratio IC50 (Nakaseomyces glabratus [30]): 60; MIC (Nakaseomyces glabratus [31]): 0.5 µg/mL; MIC (Nakaseomyces glabratus [32]): 1 µg/mL; MIC (Nakaseomyces glabratus [33]): 16 µg/mL; MIC (Nakaseomyces glabratus [34]): 8 µg/mL
CC[C@H](C)C[C@H](C)CCCCCCCCC(=O)N[C@H]1C[C@@H](O)[C@@H](NCCN)NC(=O)[C@@H]2[C@@H](O)CCN2C(=O)[C@H]([C@H](O)CCN)NC(=O)[C@H]([C@H](O)[C@@H](O)c2ccc(O)cc2)NC(=O)[C@@H]2C[C@@H](O)CN2C(=O)[C@H]([C@@H](C)O)NC1=O [CASPOFUNGIN]	6.98	2.52 (≈ 2.3 µM)	6.01	8	8	6.16	2 (≈ 1.83 µM)	2 (≈ 1.83 µM)	6.20	6.63	8	8	0.06 (≈ 0.0549 µM)	6.82	0.12	0.1172 (≈ 0.107 µM)	0.00311 (≈ 0.00284 µM)	0.00192 (≈ 0.00176 µM)	4 (≈ 3.66 µM)	4 (≈ 3.66 µM)	IC50 [21]: 5.2485 µg/mL (≈ 4.8 µM); pIC50 [22]: 6.11; MIC (Nakaseomyces glabratus [23]): 4 µg/mL (≈ 3.66 µM); MIC (Nakaseomyces glabratus [24]): 16 µg/mL (≈ 14.6 µM); MIC (Nakaseomyces glabratus [25]): 8 µg/mL; MIC (Nakaseomyces glabratus [26]): 0.12 µg/mL (≈ 0.11 µM); MIC (Nakaseomyces glabratus [27]): 8 µg/mL; MIC (Nakaseomyces glabratus [28]): 16 µg/mL (≈ 14.6 µM); MIC (Nakaseomyces glabratus [29]): 8 µg/mL; Ratio IC50 (Nakaseomyces glabratus [30]): 267; MIC (Nakaseomyces glabratus [31]): 0.12 µg/mL; MIC (Nakaseomyces glabratus [32]): 0.25 µg/mL; MIC (Nakaseomyces glabratus [33]): 16 µg/mL; MIC (Nakaseomyces glabratus [34]): 16 µg/mL
